Experimental data taken from ChEMBL document CHEMBL1938283, “Novel diamino imidazole and pyrrole-containing polyamides: Synthesis and DNA binding studies of mono- and diamino-phenyl-ImPy*Im polyamides designed to target 5'-ACGCGT-3'” (Bioorg Med Chem, 2012).
The source made the active and inactive calls. The calls are words filed in the database; no cut-off is given here.

Legend:
[1] = Solubility of the compound in water; type: physicochemical; details: buffer
Nucleic Acid [2] = test: Binding affinity to 5'-ACGCGT-3' sequence in 125 bp 5'-[32P]-radiolabeled DNA at 0.05 uM after 30 mins by DNase1 footprinting analysis; type: nucleic-acid assay
Procedure, shortened: (§1)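 A 125 bp radiolabeled PCR fragment was incubated 30 min at room temperature with polyamide in 10 mM Tris, 10 mM NaCl, pH 7. DNase I (0.02 U, with Mg2+/Mn2+, pH 8.0) then cleaved for 3 min, stopped by freezing on dry ice. Products were resolved on a denaturing 10% polyacrylamide urea gel and read by autoradiography.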

Nucleic Acid [3] = test: Binding affinity to 5'-AAATTT-3' DNA assessed as macroscopic binding constant K1 by surface plasmon resonance-biosensor method; type: nucleic-acid assay
Procedure, shortened: (§2)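 SPR biosensor at 25 °C. 5'-biotinylated DNA hairpins, about 400 RU, were captured on streptavidin chips, with one blank flow cell as reference. Running buffer was 0.01 M cacodylic acid pH 6.25, 0.1 M NaCl, 1 mM EDTA, 0.005% P20. Known polyamide concentrations were injected and fitted to one- or two-site models to give K1 and K2.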

Nucleic Acid [4] = test: Binding affinity to DNA minor-groove 5'-ACGCGT-3' sequence; type: nucleic-acid assay
Nucleic Acid [5] = test: Binding affinity to DNA minor-groove 5'-ACCGGT-3' sequence; type: nucleic-acid assay
Nucleic Acid [6] = test: Binding affinity to 5'-ACGCGT-3' sequence in 125 bp 5'-[32P]-radiolabeled DNA at 0.5 uM after 30 mins by DNase1 footprinting analysis; type: nucleic-acid assay; procedure, shortened: as §1
Nucleic Acid [7] = test: Binding affinity to 5'-AAATTT-3' DNA assessed as change in melting temperature at 1:3 of DNA/compound ratio by spectrophotometry; type: nucleic-acid assay
Procedure, shortened: (§3)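 UV thermal melt (Cary spectrophotometer) of each duplex, 1 µM DNA with 3 µM polyamide, in 10 mM phosphate buffer with 12.5 mM NaCl, 1 mM EDTA, pH 6.2. ΔTM is the melting temperature of the DNA–polyamide complex minus that of duplex DNA alone.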

Nucleic Acid [8] = test: Binding affinity to 5'-ACGCGT-3' DNA assessed as macroscopic binding constant K1 by surface plasmon resonance-biosensor method; type: nucleic-acid assay; procedure, shortened: as §2
Nucleic Acid [9] = test: Binding affinity to 5'-ACGCGT-3' DNA assessed as change in melting temperature at 1:3 of DNA/compound ratio by spectrophotometry; type: nucleic-acid assay; procedure, shortened: as §3
Nucleic Acid [10] = test: Binding affinity to 5'-AAATTT-3' DNA; type: nucleic-acid assay
Nucleic Acid [11] = test: Binding affinity to 5'-ACACTT-3' DNA assessed as change in melting temperature at 1:3 of DNA/compound ratio by spectrophotometry; type: nucleic-acid assay; procedure, shortened: as §3
Nucleic Acid [12] = test: Binding affinity to 5'-ACGCGT-3' DNA assessed as macroscopic binding constant K2 by surface plasmon resonance-biosensor method; type: nucleic-acid assay; procedure, shortened: as §2
Nucleic Acid [13] = test: Binding affinity to 5'-ACGCGT-3' DNA at 9:500 of DNA/compound ratio by CD spectral analysis; type: nucleic-acid assay
Nucleic Acid [14] = test: Binding affinity to 5'-AAATTT-3' DNA by surface plasmon resonance-biosensor method; type: nucleic-acid assay; procedure, shortened: as §2
Nucleic Acid [15] = test: Binding affinity to 5'-AAATTT-3' DNA at 9:500 of DNA/compound ratio by CD spectral analysis; type: nucleic-acid assay
Nucleic Acid [16] = test: Binding affinity to 5'-AAGCTA-3' DNA assessed as macroscopic binding constant K1 by surface plasmon resonance-biosensor method; type: nucleic-acid assay; procedure, shortened: as §2
Nucleic Acid [17] = test: Binding affinity to DNA minor-groove 5'-ACGCGT-3' sequence at 9:500 of DNA/compound ratio by CD spectral analysis; type: nucleic-acid assay
Nucleic Acid [18] = test: Binding affinity to 5'-ACGCGT-3' DNA by surface plasmon resonance-biosensor method; type: nucleic-acid assay; procedure, shortened: as §2
Nucleic Acid [19] = test: Binding affinity to 5'-ACACTT-3' DNA at 9:500 of DNA/compound ratio by CD spectral analysis; type: nucleic-acid assay
Nucleic Acid [20] = test: Binding affinity to 5'-AAGCTA-3' DNA assessed as macroscopic binding constant K2 by surface plasmon resonance-biosensor method; type: nucleic-acid assay; procedure, shortened: as §2
Nucleic Acid [21] = test: Binding affinity to 5'-AAGCTA-3' DNA by surface plasmon resonance-biosensor method; type: nucleic-acid assay; procedure, shortened: as §2
Nucleic Acid [22] = test: Binding affinity to 5'-ACGCGT-3' DNA at 30:80 of DNA/compound ratio by isothermal titration calorimetry; type: nucleic-acid assay
Procedure, shortened: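 ITC by the model-free method at 25 °C in 0.01 M cacodylic acid. Polyamide at 80 µM was injected into 30 µM DNA in 30 × 10 µL injections, every 300 s after a 300 s delay, up to a mole ratio of about 0.6:1. Integrated heats were corrected for nonspecific heats including dilution, and normalized ΔH was fitted linearly against mole ratio.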

Nucleic Acid [23] = test: Binding affinity to 5'-ACCGGT-3' sequence in 125 bp 5'-[32P]-radiolabeled DNA at 100 uM after 30 mins by DNase1 footprinting analysis; type: nucleic-acid assay; procedure, shortened: as §1
Nucleic Acid [24] = test: Binding affinity to 5'-AGCGCT-3' sequence in 125 bp 5'-[32P]-radiolabeled DNA at 100 uM after 30 mins by DNase1 footprinting analysis; type: nucleic-acid assay; procedure, shortened: as §1
Nucleic Acid [25] = test: Binding affinity to 5'-ACACGT-3' sequence in 125 bp 5'-[32P]-radiolabeled DNA at 100 uM after 30 mins by DNase1 footprinting analysis; type: nucleic-acid assay; procedure, shortened: as §1
Nucleic Acid [26] = test: Binding affinity to 5'-ACGCGT-3' sequence in 125 bp 5'-[32P]-radiolabeled DNA at 20 uM after 30 mins by DNase1 footprinting analysis; type: nucleic-acid assay; procedure, shortened: as §1

| SMILES | Activity (Nucleic Acid [6]) | ΔTm (Nucleic Acid [7]) [°C] | K (Nucleic Acid [8]) | ΔTm (Nucleic Acid [9]) [°C] | ΔTm (Nucleic Acid [11]) [°C] | K (Nucleic Acid [12]) [×10⁸ /M] | Activity (Nucleic Acid [13]) | Activity (Nucleic Acid [14]) | K (Nucleic Acid [16]) [×10⁵ /M] | Activity (Nucleic Acid [17]) | Kb (Nucleic Acid [18]) | K (Nucleic Acid [20]) | Kb (Nucleic Acid [21]) | Activity (Nucleic Acid [22]) | also measured |
| --- | --- | --- | --- | --- | --- | --- | --- | --- | --- | --- | --- | --- | --- | --- | --- |
| CN(C)CCNC(=O)c1nc(NC(=O)c2cc(NC(=O)c3nc(NC=O)cn3C)cn2CCCN)cn1C.Cl | – | – | – | – | – | – | – | – | – | – | – | – | – | – | solubility [1]: soluble |
| CN(C)CCNC(=O)c1nc(NC(=O)c2cc(NC(=O)c3nc(NC=O)cn3C)cn2C)cn1C | Active | 1 | 1.9 ×10⁸ /M | 9 | – | – | – | – | – | – | – | – | – | – | Activity (Nucleic Acid [2]): Active; K (Nucleic Acid [3]): 5.3 ×10⁴ /M; K (Nucleic Acid [4]): 1.9 ×10⁸ /M; K (Nucleic Acid [5]): 2.2 ×10⁵ /M; K (Nucleic Acid [10]): 5.3 ×10⁴ /M |
| CN(C)CCNC(=O)c1nc(NC(=O)c2cc(NC(=O)c3nc(NC(=O)c4ccccc4)cn3C)cn2CCCN)cn1C | Active | 7.6 | 8.7 ×10⁵ /M | > 25 | 0 | 2.7 | Active | inactive | 2.9 | Active | 1.5 ×10⁷ /M | 1.2 ×10⁷ /M | 2.1 ×10⁶ /M | Active | Activity (Nucleic Acid [15]): Active; Activity (Nucleic Acid [19]): Active |
| CN(C)CCNC(=O)c1nc(NC(=O)c2cc(NC(=O)c3nc(NC(=O)c4ccccc4)cn3C)cn2C)cn1C | – | 0 | 6.1 ×10⁴ /M | 9 | 0 | 3.7 | Active | inactive | 2.3 | Active | 4.8 ×10⁶ /M | 2.8 ×10⁵ /M | 2.5 ×10⁵ /M | Active | Activity (Nucleic Acid [23]): inactive; Activity (Nucleic Acid [24]): inactive; Activity (Nucleic Acid [25]): inactive; Activity (Nucleic Acid [26]): Active |
